The IC50 is the concentration that inhibits the measured activity by half.

This note sets out measurements from ChEMBL document CHEMBL1140821, “Novel indole-3-sulfonamides as potent HIV non-nucleoside reverse transcriptase inhibitors (NNRTIs)” (Bioorg Med Chem Lett, 2008).

Where only a bound is given, the exact number is not on record here.

The nature of experiment [1]: Inhibition of HIV NL43 recombinant reverse transcriptase by scintillation proximity assay. The arrangement: species or system Human immunodeficiency virus. Summed up:
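Purified recombinant wild-type RT (NL_43) polymerase activity measured as 3H-dNTP incorporation, using a 500 nt heteropolymeric RNA template with biotinylated DNA primer. Read by scintillation proximity assay.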
On the technique in general: Scintillation proximity formats need no separation of bound from free tracer.

Experiment [2] concerns Human immunodeficiency virus. In words: Antiviral activity against HIV 3B in MT4 cells assessed as inhibition of replication after 3 days in presence of 10% fetal bovine serum. The format is functional. To be noted: Human immunodeficiency virus 1, 3B, MT4, 72 h; read-out: CIC95. Summed up:
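MT4 cells infected overnight with wild-type H9IIIB virus (moi 0.01) without compound, washed, then cultured 3 days across a compound concentration range in 10% FBS. Replication read as p24 in culture supernatants. CIC95 = lowest concentration inhibiting replication by ≥95%.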

Experiment [3] addresses Human immunodeficiency virus type 1 reverse transcriptase (Human immunodeficiency virus 1, UniProt Q72547, K103N). Kind of experiment: Inhibition of HIV NL43 recombinant reverse transcriptase K103N mutant by scintillation proximity assay.
Experiment [4] has as its target Human immunodeficiency virus type 1 reverse transcriptase (Human immunodeficiency virus 1, UniProt Q72547, Y181C). Kind of experiment: Inhibition of HIV HXB2 recombinant reverse transcriptase Y181C mutant by scintillation proximity assay.

As to `NC(=O)c1[nH]c2ccc(Br)cc2c1S(=O)(=O)NC1CCCCC1`, in experiment [1], the IC50 was determined as 14 nM. The IC95 in experiment [2] was 125 nM.

Take `NC(=O)c1[nH]c2ccc(C#CC3CC3)cc2c1S(=O)(=O)N1CCCC1`: the IC50 in experiment [1] was found to be 430 nM. The IC95 in experiment [2] turned out to be 630 nM.

Consider `Cc1cnc(-c2[nH]c3ccc(Br)cc3c2S(=O)(=O)N2CCCC2)[nH]1`, for which the IC50 in experiment [1] was found to be 3.1 nM; in experiment [3], 42 nM; in experiment [4], 25 nM. In addition, the IC95 in experiment [2] is below 7.8 nM.

On to `O=C(NCc1nccs1)c1[nH]c2ccc(Br)cc2c1S(=O)(=O)N1CCCC1`, for which the 50% inhibitory concentration (IC50) in experiment [1] worked out at 2.8 nM; in experiment [3], 280 nM; in experiment [4] it was 200 nM. In addition, the IC95 in experiment [2] was below 7.8 nM.

Take `NC(=O)c1[nH]c2ccc(Cl)cc2c1S(=O)(=O)c1ccccc1` [L-737126]: the IC50 amounted to 3 nM in experiment [1], 116 nM in experiment [3] and 71 nM in experiment [4].

For `NC(=O)c1[nH]c2ccc(Cl)cc2c1S(=O)(=O)N1CCCC1`, the IC50 was determined as 3.9 nM in experiment [1], 1960 nM in experiment [3] and 48 nM in experiment [4]. For the same compound, in experiment [2], the IC95 was below 7.8 nM.

As to `N#Cc1ccc2[nH]c(C(N)=O)c(S(=O)(=O)N3CCCC3)c2c1`, the figures for the IC50 in experiment [1], in experiment [3] and in experiment [4] were 9.1 nM, 2300 nM and above 10000 nM, respectively. Further, the IC95 in experiment [2] worked out at 16 nM.

Turning to `NC(=O)c1[nH]c2ccc(Br)cc2c1S(=O)(=O)NC1CCCC1`, the IC50 in experiment [1] is 18 nM. Further, in experiment [2], the IC95 is 125 nM.

Take `NC(=O)c1[nH]c2ccc(Br)cc2c1S(=O)(=O)N1CCCC1`: the results for the IC50 in experiment [3] and in experiment [4] were 10000 nM and 120 nM, respectively. Also, the IC95 in experiment [2] is below 7.8 nM.

Regarding `O=S(=O)(c1c(-c2nc3ccc(F)cc3[nH]2)[nH]c2ccc(Br)cc12)N1CCCC1`, the IC50 in experiment [1] worked out at 15 nM; in experiment [3], 220 nM; in experiment [4] it was 5300 nM. Besides, the IC95 in experiment [2] was determined as 280 nM.

For `NC(=O)c1[nH]c2ccc(Cc3ccc(Cl)cn3)cc2c1S(=O)(=O)N1CCCC1`, the half-maximal inhibitory concentration (IC50) in experiment [1] is 59 nM; in experiment [3] it was 8200 nM; in experiment [4], above 10000 nM.

Take `NC(=O)c1[nH]c2ccc(Br)cc2c1S(=O)(=O)NC1CCC(F)(F)C1` (centres undefined): in experiment [1], the IC50 came out at 0.2 nM. For the same compound, the IC95 in experiment [2] was 140 nM.

For the compound `NC(=O)c1[nH]c2ccc(Br)cc2c1S(=O)(=O)N1CCC(F)(F)CC1`, the IC50 in experiment [1] amounted to 4.5 nM. In experiment [2], the IC95 was determined as 410 nM.

In the case of `CCC(O)c1cnc(-c2[nH]c3ccc(Br)cc3c2S(=O)(=O)N2CCCC2)[nH]1` (centres undefined), the IC50 amounted to 8.8 nM in experiment [1], 62 nM in experiment [3] and 2600 nM in experiment [4]. Also, the IC95 in experiment [2] was 50 nM.

As for `Cc1cnc(-c2[nH]c3ccc(Cl)cc3c2S(=O)(=O)c2ccccc2)[nH]1`, the IC50 in experiment [1] was 5 nM. Further, the IC95 in experiment [2] stood at 12 nM.

`O=C(NCc1ccnc2ccccc12)c1[nH]c2ccc(Br)cc2c1S(=O)(=O)N1CCCC1`: the IC50 in experiment [1] turned out to be 3.1 nM; in experiment [3], 25 nM; in experiment [4], 63 nM. The IC95 in experiment [2] came out at 82 nM.

Consider `NC(=O)c1[nH]c2ccc(C3CC3)cc2c1S(=O)(=O)N1CCCC1`, for which the IC50 in experiment [1] was determined as 940 nM. The IC95 in experiment [2] came to 160 nM.

With `COc1ccc2nc(-c3[nH]c4ccc(Br)cc4c3S(=O)(=O)N3CCCC3)[nH]c2c1`, the values for the IC50 in experiment [1], in experiment [3] and in experiment [4] were 45 nM, 150 nM and 5100 nM, respectively. Moreover, the IC95 in experiment [2] was 400 nM.

On to `NC(=O)c1[nH]c2ccc(Br)cc2c1S(=O)(=O)N1CCCCC1`, for which the IC50 in experiment [1] is 5.7 nM. Also, the IC95 in experiment [2] came out at 16 nM.

Regarding `NC(=O)c1[nH]c2ccc(-c3ccccc3)cc2c1S(=O)(=O)N1CCCC1`, in experiment [1], the 50% inhibitory concentration (IC50) is 550 nM. Besides, the IC95 in experiment [2] is 1300 nM.

As to `O=S(=O)(c1c(-c2ncc(-c3ccccc3)[nH]2)[nH]c2ccc(Br)cc12)N1CCCC1`, the IC50 is 11 nM in experiment [1], 150 nM in experiment [3] and above 9100 nM in experiment [4]. In experiment [2], the IC95 was 67 nM.

In the case of `NC(=O)c1[nH]c2ccc(Br)cc2c1S(=O)(=O)NC1CCC1`, the IC50 in experiment [1] turned out to be 0.5 nM. In addition, in experiment [2], the IC95 came to 125 nM.

With `O=S(=O)(c1c(-c2nc3cccnc3[nH]2)[nH]c2ccc(Br)cc12)N1CCCC1`, the IC50 was found to be 40 nM in experiment [1], 370 nM in experiment [3] and 5000 nM in experiment [4]. The IC95 in experiment [2] was found to be 82 nM.

For the compound `O=C(NCc1ccncc1)c1[nH]c2ccc(Br)cc2c1S(=O)(=O)N1CCCC1`, the IC50 in experiment [1] turned out to be 14 nM; in experiment [3], 170 nM; in experiment [4] it was 6.3 nM. In addition, the IC95 in experiment [2] is below 7.8 nM.

Consider `NC(=O)c1[nH]c2ccc(-c3cccnc3)cc2c1S(=O)(=O)N1CCCC1`, for which the 50% inhibitory concentration (IC50) in experiment [1] is 2200 nM. The IC95 in experiment [2] was found to be 310 nM.

As to `O=C(NCCO)c1[nH]c2ccc(Br)cc2c1S(=O)(=O)N1CCCC1`, the IC50 in experiment [1] amounted to 15 nM; in experiment [3], 2800 nM; in experiment [4], 6.9 nM. Also, in experiment [2], the IC95 was 625 nM.

`O=S(=O)(c1c(-c2nc3ccccc3[nH]2)[nH]c2ccc(Br)cc12)N1CCCC1`: the results for the IC50 in experiment [1], in experiment [3] and in experiment [4] were 6.9 nM, 280 nM and 38 nM, respectively. In addition, in experiment [2], the IC95 turned out to be 78 nM.

As to `O=C(NCc1ccn[nH]1)c1[nH]c2ccc(Br)cc2c1S(=O)(=O)N1CCCC1`, the results for the IC50 in experiment [1], in experiment [3] and in experiment [4] were 2.5 nM, 260 nM and 829 nM, respectively. In addition, the IC95 in experiment [2] is below 7.8 nM.

Turning to `CCC(OC)c1cnc(-c2[nH]c3ccc(Br)cc3c2S(=O)(=O)N2CCCC2)[nH]1` (centres undefined), the IC50 is 16 nM in experiment [1], 110 nM in experiment [3] and 240 nM in experiment [4]. Also, in experiment [2], the IC95 was determined as 100 nM.

In the case of `O=S(=O)(c1c(-c2nc3cccc(O)c3[nH]2)[nH]c2ccc(Br)cc12)N1CCCC1`, the IC50 in experiment [1] amounted to 10 nM; in experiment [3], 48 nM; in experiment [4] it was 810 nM. The IC95 in experiment [2] came out at 82 nM.

`O=C(NCc1c(F)cccc1Cl)c1[nH]c2ccc(Br)cc2c1S(=O)(=O)N1CCCC1`: the values for the IC50 in experiment [1], in experiment [3] and in experiment [4] were 3.8 nM, 20 nM and 16 nM, respectively. Also, in experiment [2], the IC95 came to 25 nM.

As for `O=C(NCc1ccccc1O)c1[nH]c2ccc(Br)cc2c1S(=O)(=O)N1CCCC1`, the concentration for half-maximal inhibition (IC50) in experiment [1] turned out to be 2.4 nM; in experiment [3] it was 31 nM; in experiment [4], 9.4 nM. In experiment [2], the IC95 turned out to be 23 nM.

On to `O=C(NCc1cncs1)c1[nH]c2ccc(Br)cc2c1S(=O)(=O)N1CCCC1`, for which the IC50 in experiment [1] was 6.2 nM; in experiment [3] it was 93 nM; in experiment [4] it was 6 nM. Moreover, the IC95 in experiment [2] came out at 16 nM.

In the case of `CCCNS(=O)(=O)c1c(C(N)=O)[nH]c2ccc(Br)cc12`, the IC50 in experiment [1] stood at 19 nM. Besides, the IC95 in experiment [2] was determined as 160 nM.
